Bioassay records: PubChem, Sanford-Burnham Center for Chemical Genomics
LMPTP inh: LMPTP phosphatase inhibitors, primary screen, biochemical, fluorescence intensity, uHTS; recombinant LMPTP-A, OMFP fluorogenic substrate; inhibition, % at 20 µM; 0.22% of 360,000 active; AID 651560, 2012;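 active means compounds that cut the enzyme signal by at least half of the control window in the single-dose screen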
Target sequence (P24666 whole entry, looked up): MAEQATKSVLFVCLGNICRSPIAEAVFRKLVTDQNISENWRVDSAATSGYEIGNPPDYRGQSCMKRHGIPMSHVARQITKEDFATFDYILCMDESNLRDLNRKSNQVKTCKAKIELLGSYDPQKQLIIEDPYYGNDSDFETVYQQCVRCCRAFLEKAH
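Test system – LMPTP-A phosphatase enzyme · Quantity – 0.625 nM LMPTP-A final · Reagent – OMFP substrate, 400 µM final · Dosing – one test concentration per compound, 20 µM, with 3% DMSO overall · Timing – 50 min enzyme reaction at room temperature, protected from light · Detection – fluorescence intensity · Controls – substrate-only low control, DMSO enzyme-plus-substrate high control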
Scp1 inh: Scp-1 phosphatase inhibitors, primary screen, biochemical, colorimetric, uHTS | Carboxy-terminal domain RNA polymerase II polypeptide A small phosphatase 1 (Homo … | Recombinant Scp1, phosphopeptide, malachite green phosphate absorbance | inhibition, % at 20 µM | 0.88% of 340,000 active | AID 493091, 2011;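 active means inhibition above about 50% at 20 µM, limit read from the data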
Target sequence (Q9GZU7 76-261 limits assumed): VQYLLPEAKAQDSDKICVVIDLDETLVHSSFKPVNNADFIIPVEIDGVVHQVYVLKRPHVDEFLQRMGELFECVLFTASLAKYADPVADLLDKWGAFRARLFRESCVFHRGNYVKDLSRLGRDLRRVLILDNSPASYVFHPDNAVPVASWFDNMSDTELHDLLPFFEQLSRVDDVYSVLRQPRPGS
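System: truncated SCP-1 phosphatase (76-261aa); medium: Tris acetate buffer pH 5.5 with MgCl2 and Tween-20; incubation: 45 min room-temperature reaction, 5 min colour, 30 min stabiliser; compound: single 20 µM dose, 1% DMSO; reagent: Phosphorylated 17-residue peptide substrate; read-out: % inhibition at 20 µM; technique: colorimetric free-phosphate detection, absorbance 630 nm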
SUMO1 PPI mod: modulators of SUMO1 protein-protein interactions, primary screen, biochemical, uHTS; Small ubiquitin-related modifier 1 (Homo sapiens), P63165; SUMO1 binding to a labelled peptide, TR-FRET, 1 h; inhibition, % at 20 µM; 0.33% of 360,000 active; in the data active means inhibition above about 37%
Target sequence (P63165 whole entry, looked up): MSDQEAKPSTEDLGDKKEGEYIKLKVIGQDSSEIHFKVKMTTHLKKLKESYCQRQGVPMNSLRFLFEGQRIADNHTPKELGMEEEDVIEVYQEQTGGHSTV
STEP block: STEP phosphatase inhibitors, primary screen, biochemical, fluorescence intensity, uHTS; inhibition, % at 20 µM; Tyrosine-protein phosphatase non-receptor type 5 (Homo sapiens), P54829; recombinant STEP, OMFP fluorogenic substrate; 0.25% of 360,000 active;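 active means inhibition at 20 µM, scaled per plate between control wells, above about 37%, limit read from the data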
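System: isolated STEP enzyme; schedule: 20 min enzyme reaction at room temperature, protected from light; medium: Bis-Tris buffer pH 6.0, 2.5 mM DTT, 0.005% Tween 20; signal: fluorescence, 480/540 nm; dosing: single compound dose of 20 µM, 1% DMSO final; also added: OMFP substrate, 25 µM final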
DNMT1 block: human DNMT1 methyltransferase inhibitors, primary screen, biochemical, molecular beacon, fluorescence, HinP1I cleavage, uHTS; DNA (cytosine-5)-methyltransferase 1 (Homo sapiens), P26358; inhibition (reported as % activation of signal), % at 10 µM; 0.83% of 360,000 active; AID 588458, 2011; in the data active means inhibition above about 50%
Each line names hits and unclear results; the compound was inactive in the other large screens. Rows were chosen to be rich in hits. Some 1.7% of all compounds tested hit in one or more screens of this group.

Cc1ccnc2nc(C(=O)OCC(=O)N(Cc3ccccc3)C(C)(C)C)nn12	none
CCNc1c2c3c(cccc3n(C)c1=O)C(=O)c1ccccc1-2	none (no result: LMPTP inh, SUMO1 PPI mod, STEP block, DNMT1 block)
O=C(N/N=C/c1ccccn1)c1ccc(N/N=C/c2ccccn2)cc1	none
COc1cc2c(ccc3cc(OC)c(OC)c(O)c32)cc1O	LMPTP inh 61.8, Scp1 inh 69.0, STEP block 53.2, DNMT1 block 84.9
O=C(NC1CCCC1)c1ccc2nc(-c3ccco3)c(-c3ccco3)nc2c1	LMPTP inh 56, Scp1 inh 79, DNMT1 block 113
N#C/C(=C\c1ccc[nH]1)C(=O)N1CCCCC1	none
Cc1ccsc1C(=O)N1CCN(c2ncc(C(F)(F)F)cc2Cl)CC1	none
CC1(C)CC(Cc2ccc(C(=O)c3ccccc3)cc2)N(C(=O)OC(C)(C)C)N1 (centres undefined)	none (no result: Scp1 inh)
CCC(CC)C(=O)N(C)c1c(C)nc2c(OCc3ccc(OC(F)F)cc3)cccn12	none (no result: Scp1 inh)
CCCCn1c(NC(C)=O)c(C#N)c2nc3ccccc3nc21	none
CC(=O)OC[C@]12CC[C@H]3[C@@](C)(CC[C@H]4C(C)(C)CCC[C@]34C)[C@@H]1CC(C1=CC(=O)OC1O)O2 (some centres undefined)	SUMO1 PPI mod 74, DNMT1 block 58 (no result: Scp1 inh)
COc1cc(/C=C2\SC(=S)N(c3cccnc3)C2=O)ccc1O	SUMO1 PPI mod 109, DNMT1 block 57
CN(C)c1ccc(-c2nc3ccccn3c2/N=C/c2ccc(Br)cc2)cc1	STEP block 41.9
O=C(C[n+]1ccc(CCSc2ccc(F)cc2)cc1)c1ccccc1	LMPTP inh 54
CCN(CC)C(=O)c1ncn(C)c1C(=O)N(CC)CC	Scp1 inh 92
Cc1noc(C)c1NC(=O)N(C)C[C@H]1Oc2c(NC(=O)NC(C)C)cccc2C(=O)N([C@H](C)CO)C[C@@H]1C	none
C[N+]1(CC(O)COCC2COc3ccccc3O2)CCOCC1 (centres undefined)	Scp1 inh 106
COc1cccc(N=Nc2ccc(O)c3ncccc23)c1	none
COc1ccc(-n2c(SCC(=O)Nc3cccc(S(N)(=O)=O)c3)nc3ccccc3c2=O)cc1OC	SUMO1 PPI mod 37
c1coc(-c2nnc(-c3ccco3)nn2)c1	Scp1 inh 71, SUMO1 PPI mod 92, STEP block 91, DNMT1 block 116
CCOC(=O)c1ccc2c(c1)nc(-c1ccc(F)cc1)c1nccn12	SUMO1 PPI mod 47.8
OCCN1CCN(c2ncnc3c2ncn3[C@H]2CN(Cc3cccnc3)C[C@@H](CO)O2)CC1	none (no result: Scp1 inh)
Cc1c2ccncc2cc2c1[nH]c1ccccc12	LMPTP inh 55
CS(=O)(=O)N1Cc2ccccc2CC1C(=O)OCC(=O)NCCc1ccc(S(N)(=O)=O)cc1 (centres undefined)	none
Cc1ccc(NC(=O)Cn2nnc(C(=O)NCCc3ccccc3)c2N)c(C)c1	DNMT1 block 53.3
CCn1cc(C(=O)O)c(=O)c2cc(F)c(N3CCN(C(=S)Nc4ccccc4OC)CC3)cc21	none
O=C(/C=C1\OCc2ccccc21)OCc1ccccc1	none (no result: Scp1 inh, STEP block, DNMT1 block)
O=C(NCc1cccnc1)c1cc(C2CCCCN2S(=O)(=O)c2ccc(F)cc2F)on1 (centres undefined)	none (no result: Scp1 inh)
O=C1c2c(O)cccc2Cc2cccc(O)c21	DNMT1 block 95
O=c1[nH]c2ccccc2c2nc(-c3cccc(S(=O)(=O)N4CCCC4)c3)nn12	SUMO1 PPI mod 42
COc1ccccc1CNC(=O)COC(=O)c1ccc(C)c(S(=O)(=O)N2CCCCC2)c1	none
COc1ccc(Cc2c3cc(OC)c(OC)cc3cc[n+]2C)cc1OC	Scp1 inh 101
Cc1cc(C(=O)Nc2ccc(F)c(Cl)c2)on1	none
C#CCOCCOCCOCCNc1nc(N2CCN(C(=O)CCCCCCCCCCNC(=O)[C@H](CCCCN)n3cc(CCO)nn3)CC2)nc(N2CCN(C(=O)CCCCCCCCCCNC(=O)[C@H](CCCN=C(N)N)n3cc(C[C@@H](C)CC)nn3)CC2)n1	SUMO1 PPI mod 90
O=C1CN(C(=O)NCC(=O)N[C@H](C(=O)O)c2ccccc2)c2ccccc2N1	none
O=C1CC(=O)N(Cc2ccco2)C(=S)N1	LMPTP inh 50.6, Scp1 inh 92.5, SUMO1 PPI mod 68.7, STEP block 82.9, DNMT1 block 110.7
CC1=NN(c2ccc(C(=O)O)cc2)C(=O)/C1=C\c1ccc(OC(=O)c2cccs2)cc1	Scp1 inh 51.8
O=C(NCCCN1CCOCC1)c1sc2cc([N+](=O)[O-])ccc2c1Cl	STEP block 93.4
COc1ccc(OC)c(C(c2c(C)[nH][nH]c2=O)c2c(C)[nH][nH]c2=O)c1	none
CCCCCC(=O)NC(NC(=S)N1CCOCC1)C(Cl)(Cl)Cl (centres undefined)	none
O=c1c2cc(Cl)ccc2nc(-c2ccc(Cl)c(Cl)c2)n1O	LMPTP inh 54
Cc1cc(C)cc(N=C2NC(=O)/C(=C/c3cccs3)S2)c1	none
COc1cccc2c1C(=O)c1c(O)c3c(c(O)c1C2=O)C[C@@](O)(C(C)=O)C[C@@H]3O[C@H]1C[C@H](N)[C@H](O)[C@H](C)O1	none
CCCN1CCc2c(sc(NC(=S)NC(=O)c3ccccc3)c2C#N)C1	LMPTP inh 59
COC(=O)[C@@]12C[C@@H](CC(=O)N3CCCCC3)C(=O)N(CCc3ccc(OC)c(OC)c3)C1=CCC(C)(C)C2	none (no result: Scp1 inh, STEP block, DNMT1 block)
COc1ccc(NC(=O)CN(C)C(=O)c2cc3c(s2)CCC3)cc1	LMPTP inh 64.3, Scp1 inh 85.9, SUMO1 PPI mod 75.6, DNMT1 block 96.8
NC(=O)COc1ccc2oc(-c3ccccc3)cc(=O)c2c1	none
CCNC(=O)C1(C)CCN(C(=O)c2cc(F)ccc2C)C1 (centres undefined)	none (no result: Scp1 inh)
Cc1nc2ccc(S(=O)(=O)NCC(=O)NCCN3CCCCCC3)cc2s1	SUMO1 PPI mod 46
O=C(CSc1cccc[n+]1[O-])Nc1cc([N+](=O)[O-])ccc1Cl	none
CCn1cc(C(=O)O)c(=O)c2cc(F)c(N3CCN(C(=S)NC(=O)c4cccc(F)c4)CC3)cc21	LMPTP inh 66
CC1(C(=O)NS(=O)(=O)c2ccc3c(c2)CCO3)CCN1C(=O)C1(c2ccc(Cl)cc2)CC1 (centres undefined)	none (no result: Scp1 inh)
CCN1CCN(Cc2ccc(NC(=O)c3ccc(C)c(/C=C/c4cnc(Nc5cc(N6CCNCC6)nc(C)n5)cn4)c3)cc2C(F)(F)F)CC1	SUMO1 PPI mod 87.5
COc1ccc2nc(C)cc(SCC(=O)N/N=C/c3ccc(O)c(O)c3)c2c1	LMPTP inh 56.7
